Article PMC3723589 (Channels, 2010)
Values joined by “and” are separate entries in the source; they are usually repeats but may differ in a detail not shown here. Equal values may be shown once. “Also recorded” adds a separate entry of the source. Read-outs that look alike come from different tables or passages of the source. Each block holds one compound with its values, some of them ahead of it.

How the values were obtained:
mouse Slo1 K+ channels [1] = molecular target: T1, mouse Slo1 K+ channels (Mus musculus, UniProt Q08460); assay: Block of Slo1 currents, blocker applied cytosolically to inside-out patches; type: cell-based; conditions: for zδ / zc / zo / zo (zδ) / Kd: 300 μM Ca2+; for zc / zo / zo (zδ) / Kd: pH 8.5
[2] = pK and percent protonation of tertiary amines; type: physicochemical; conditions: calculated from pK 9.2
mouse Slo1 K+ channels [3] = molecular target: T1, mouse Slo1 K+ channels; assay: Block of Slo1 currents, blocker applied extracellularly to outside-out patches; type: cell-based
[4] = molecular target: T2, MC13 (Slo1(1-181):Slo3(171-1121)) (Mus musculus, UniProt O54982); assay: Block of MC13; type: cell-based; conditions: for effect of extracellular 4-AP on MC13/Slo3 currents: 4-AP up to 100 mM at pH 7.0, pipette pH 8.5
[5] = test system: MC13 (Slo1(1-181):Slo3(171-1121)); assay: Block of MC13; type: cell-based, mouse; conditions: at 0 mV
human sperm = conditions: cited from earlier work
[6] = molecular target: T2, MC13 (Slo1(1-181):Slo3(171-1121)); type: cell-based; conditions: pH 8.5
murine sperm = conditions: cited from earlier work
mouse Slo3 K+ channels [7] = molecular target: T3, mouse Slo3 K+ channels (Mus musculus, UniProt O54982); type: cell-based
T3 sequence (O54982 1-1121): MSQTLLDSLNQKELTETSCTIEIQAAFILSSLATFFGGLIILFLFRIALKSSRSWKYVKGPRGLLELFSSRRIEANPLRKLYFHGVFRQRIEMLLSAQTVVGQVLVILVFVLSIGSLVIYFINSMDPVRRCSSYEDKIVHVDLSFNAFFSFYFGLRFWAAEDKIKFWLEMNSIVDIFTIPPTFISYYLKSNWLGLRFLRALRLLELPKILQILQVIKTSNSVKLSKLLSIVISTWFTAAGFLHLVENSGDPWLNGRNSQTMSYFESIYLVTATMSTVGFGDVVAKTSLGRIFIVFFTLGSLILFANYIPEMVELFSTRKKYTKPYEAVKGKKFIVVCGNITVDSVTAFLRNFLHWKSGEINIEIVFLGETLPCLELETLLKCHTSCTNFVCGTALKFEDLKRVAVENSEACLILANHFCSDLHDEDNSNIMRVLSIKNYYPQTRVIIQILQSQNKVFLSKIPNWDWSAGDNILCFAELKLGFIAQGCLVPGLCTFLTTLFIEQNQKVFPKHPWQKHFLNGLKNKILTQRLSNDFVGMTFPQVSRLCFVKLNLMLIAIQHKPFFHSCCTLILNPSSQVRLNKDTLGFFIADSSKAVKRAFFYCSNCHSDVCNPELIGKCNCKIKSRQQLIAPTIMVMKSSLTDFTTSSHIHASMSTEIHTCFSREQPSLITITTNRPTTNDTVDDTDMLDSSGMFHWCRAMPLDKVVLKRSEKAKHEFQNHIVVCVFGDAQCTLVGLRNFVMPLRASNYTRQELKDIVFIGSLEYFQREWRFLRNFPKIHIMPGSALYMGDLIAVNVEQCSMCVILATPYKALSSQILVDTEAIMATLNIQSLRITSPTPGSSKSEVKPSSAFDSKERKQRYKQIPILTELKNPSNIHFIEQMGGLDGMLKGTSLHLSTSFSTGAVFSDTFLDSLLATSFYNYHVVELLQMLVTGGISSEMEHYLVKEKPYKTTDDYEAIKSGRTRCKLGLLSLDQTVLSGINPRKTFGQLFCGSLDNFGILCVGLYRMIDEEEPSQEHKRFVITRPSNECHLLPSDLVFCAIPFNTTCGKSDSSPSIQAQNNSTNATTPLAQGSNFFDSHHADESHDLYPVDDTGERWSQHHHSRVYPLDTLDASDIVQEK

BK single channels [8] = conditions: symmetrical K+ solutions, cited from earlier work
BK single channels [9] = conditions: symmetrical K+ solutions, cited from earlier work; remark: listed apart in the source
sperm = conditions: TEA at 2.5–10 mM; cited from earlier work
Slo1-Y294V = Slo1-Y294V (Mus musculus, UniProt Q08460, Y359V); assay: Block of Slo1-Y294V currents by extracellular CTX or TEA; type: cell-based; conditions: TEA up to 10 mM
Summary of the method: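 Excised outside-out patches at room temperature (~22–25°C), with blocker applied to the extracellular face by a multi-barrel local perfusion system, one barrel flowing at a time. The extracellular solution was (mM) 140 K-methanesulfonate, 20 KOH, 10 HEPES, 2 MgCl2, pH 7.0. The pipette (cytosolic) solution was 140 K-methanesulfonate, 20 KOH, 10 HEPES, with 10 μM Ca2+ for CTX tests.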

Slo1/BK-type channels = conditions: read-out: extracellular TEA concentration for blockade (half block); cited from earlier work
mouse Slo3 K+ channels [10] = molecular target: T4, mouse Slo3 K+ channels (Mus musculus, UniProt O54982); assay: Block of Slo3 currents by extracellular blockers; type: cell-based
T4 sequence (O54982 171-1121 limits assumed): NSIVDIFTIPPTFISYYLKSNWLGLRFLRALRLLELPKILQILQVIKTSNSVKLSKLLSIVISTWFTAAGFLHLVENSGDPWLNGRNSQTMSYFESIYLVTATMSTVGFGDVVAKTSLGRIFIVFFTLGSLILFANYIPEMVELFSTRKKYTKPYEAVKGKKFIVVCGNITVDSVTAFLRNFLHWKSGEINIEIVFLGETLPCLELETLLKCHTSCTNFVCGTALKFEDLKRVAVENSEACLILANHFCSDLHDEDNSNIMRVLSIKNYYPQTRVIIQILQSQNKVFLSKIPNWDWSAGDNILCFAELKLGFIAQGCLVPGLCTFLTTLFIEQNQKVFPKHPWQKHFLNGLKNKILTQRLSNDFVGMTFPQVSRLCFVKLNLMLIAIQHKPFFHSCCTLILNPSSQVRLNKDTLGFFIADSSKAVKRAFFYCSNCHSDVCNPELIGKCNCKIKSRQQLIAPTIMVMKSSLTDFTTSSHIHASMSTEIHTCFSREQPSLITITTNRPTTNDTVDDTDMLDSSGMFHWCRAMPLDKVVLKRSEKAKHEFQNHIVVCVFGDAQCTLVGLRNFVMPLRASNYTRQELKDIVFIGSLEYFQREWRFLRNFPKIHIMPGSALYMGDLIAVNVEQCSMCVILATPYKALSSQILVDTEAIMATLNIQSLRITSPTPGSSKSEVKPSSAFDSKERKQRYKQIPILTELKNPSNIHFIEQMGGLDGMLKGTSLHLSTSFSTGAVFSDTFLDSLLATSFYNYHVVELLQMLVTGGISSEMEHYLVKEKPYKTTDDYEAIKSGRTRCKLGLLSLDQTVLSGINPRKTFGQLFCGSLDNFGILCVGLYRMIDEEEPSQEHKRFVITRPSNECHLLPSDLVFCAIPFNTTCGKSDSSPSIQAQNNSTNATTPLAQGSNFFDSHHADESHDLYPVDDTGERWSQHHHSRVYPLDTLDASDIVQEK

[11] = cytosolic 4-AP, fit OB-CB (2') 4 params
[12] = cytosolic 4-AP, fit OB-CB (2a) 2 params
[13] = read-out: Kb, block by cytosolic TEA
[14] = cytosolic TEA, fit OB-CB (2') 4 params
[15] = cytosolic TEA, fit OB-CB (2a) 2 params
[16] = cytosolic TEA, 0 Ca2+, fit OB-CB (2a) 2 params

T1 sequence (Q08460 66-1209 limits assumed): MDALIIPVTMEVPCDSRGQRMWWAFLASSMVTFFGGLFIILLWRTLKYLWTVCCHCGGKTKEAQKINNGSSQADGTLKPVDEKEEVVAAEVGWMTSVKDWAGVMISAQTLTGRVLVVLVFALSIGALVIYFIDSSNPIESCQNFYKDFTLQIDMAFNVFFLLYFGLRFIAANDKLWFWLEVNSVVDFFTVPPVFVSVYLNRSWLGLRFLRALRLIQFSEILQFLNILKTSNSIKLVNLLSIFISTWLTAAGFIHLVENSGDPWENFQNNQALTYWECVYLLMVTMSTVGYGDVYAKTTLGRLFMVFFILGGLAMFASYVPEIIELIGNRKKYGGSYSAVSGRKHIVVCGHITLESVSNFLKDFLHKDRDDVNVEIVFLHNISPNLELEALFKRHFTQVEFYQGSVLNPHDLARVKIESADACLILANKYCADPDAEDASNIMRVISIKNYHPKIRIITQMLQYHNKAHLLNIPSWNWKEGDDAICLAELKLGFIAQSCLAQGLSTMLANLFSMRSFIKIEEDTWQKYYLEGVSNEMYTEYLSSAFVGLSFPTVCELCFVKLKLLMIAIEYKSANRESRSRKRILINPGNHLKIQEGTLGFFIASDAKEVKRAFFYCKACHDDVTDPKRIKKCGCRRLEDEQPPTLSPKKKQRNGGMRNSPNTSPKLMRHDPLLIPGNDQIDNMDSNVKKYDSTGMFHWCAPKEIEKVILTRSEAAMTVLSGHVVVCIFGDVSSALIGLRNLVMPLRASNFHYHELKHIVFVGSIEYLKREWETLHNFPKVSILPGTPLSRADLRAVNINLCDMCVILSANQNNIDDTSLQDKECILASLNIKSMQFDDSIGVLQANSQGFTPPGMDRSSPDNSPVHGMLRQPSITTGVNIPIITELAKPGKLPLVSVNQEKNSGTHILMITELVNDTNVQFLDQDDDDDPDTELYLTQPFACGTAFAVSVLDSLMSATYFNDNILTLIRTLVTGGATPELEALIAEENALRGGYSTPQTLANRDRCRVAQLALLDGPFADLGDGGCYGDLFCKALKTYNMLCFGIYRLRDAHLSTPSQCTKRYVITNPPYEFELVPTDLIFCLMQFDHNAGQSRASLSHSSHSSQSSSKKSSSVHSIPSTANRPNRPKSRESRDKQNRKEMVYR
T2 sequence (Q08460 66-246 partner, one chain of several): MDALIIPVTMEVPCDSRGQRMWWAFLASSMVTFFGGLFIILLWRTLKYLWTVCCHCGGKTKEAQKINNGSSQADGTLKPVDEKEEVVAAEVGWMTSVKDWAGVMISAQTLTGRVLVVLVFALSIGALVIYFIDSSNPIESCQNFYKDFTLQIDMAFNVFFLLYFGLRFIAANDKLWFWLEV
Sequence of Slo1-Y294V (Q08460 66-1209 Y359V limits assumed): as the sequence (Q08460 66-1209 limits assumed) above, with Y294V counted along it

SMILES: Nc1ccncc1 [4-AP, 4-aminopyridine]
zδ (mouse Slo1 K+ channels [1]; cytosolic 4-AP at pH 7.0, Scheme 1a (Fig. 7C)): 0.17 ± 0.01 e and 0.18 ± 0.02 e
zδ (mouse Slo1 K+ channels [1]; cytosolic 4-AP at pH 8.5, Scheme 1a (Fig. 7D)): 0.05 ± 0.06 e
zδ (mouse Slo1 K+ channels [1]; cytosolic 4-AP at pH 8.5, state-independent Scheme 2a (Fig. 7D)): 0.11 ± 0.03 e
zc (mouse Slo1 K+ channels [1]; [11]): 0.33 ± 0.32 e
zo (mouse Slo1 K+ channels [1]; [11]): 0.12 ± 0.03 e
zc (mouse Slo1 K+ channels [1]; [12]): 0.10 ± 0.02 e
zo (zδ) (mouse Slo1 K+ channels [1]; cytosolic 4-AP, state-independent OB-CB (2a) 2 params): 0.10 ± 0.02e e
z(p) (mouse Slo1 K+ channels [1]; cytosolic 4-AP, pH 7.0 and 8.5 fit simultaneously with two-site Scheme 3): 0.19 ± 0.02 e
percent protonated ([2]; 4-AP at pH 7.0): 99.4%
percent protonated ([2]; 4-AP at pH 8.5): 83.4%
zo (mouse Slo1 K+ channels [3]; extracellular 4-AP, 300 μM Ca2+, pH 8.5, fit OB-CB (2a) 2 params): 0.48 ± 0.04 e
effect of extracellular 4-AP on MC13/Slo3 currents [4]: relatively insensitive; also recorded: little effect; also recorded: essentially no blocking effect
effect of extracellular 4-AP on MC13/Slo3 currents ([4]; listed as 4-APo): without effect
difference in affinity of Slo1 and Slo3 channels for extracellular 4-AP [5]: at least 20 fold
concentration disrupting volume regulation (human sperm): 1 to 4 mM
zc ([6]; cytosolic 4-AP, fit OB-CB (2') 4 params (zo fixed 0)): 0.26 + 1.05 e
zo [6, 12]: 0.17 ± 0.02 e
zo (zδ) ([6]; cytosolic 4-AP, open channel block OB (1a) 2 params): 0.02 ± 0.03 e
concentration disrupting volume regulation (murine sperm): 1 to 4 mM
zo (mouse Slo3 K+ channels [7]; cytosolic 4-AP, pH 8.5, fit OB-CB (2a) 2 params): 0.16 ± 0.01 e
Slo3 more sensitive than Slo1 to cytosolic 4-AP (mouse Slo3 K+ channels [7]; open channel block): 10–15 fold

zc (mouse Slo1 K+ channels [1]; [14]): 0.57 ± 0.32 e
zo (mouse Slo1 K+ channels [1]; [14]): 0.16 ± 0.20 e
zc (mouse Slo1 K+ channels [1]; [15]): 0.22 ± 0.02 e
zo (mouse Slo1 K+ channels [1]; [15]): 0.22 ± 0.02 e
zo (zδ) (mouse Slo1 K+ channels [1]; cytosolic TEA, open channel block OB (1a) 2 params): 0.15 ± 0.02 e
Kd (mouse Slo1 K+ channels [1]; read-out: Kbc, cytosolic TEA, fit OB-CB (2') 4 params): 61400 ± 34800 µM
Kd (mouse Slo1 K+ channels [1]; read-out: Kbc, cytosolic TEA, fit OB-CB (2a) 2 params): 73500 ± 4500 µM
Kd (mouse Slo1 K+ channels [1]; read-out: Kbo, cytosolic TEA, fit OB-CB (2') 4 params): 78600 ± 22600 µM
Kd (mouse Slo1 K+ channels [1]; read-out: Kbo, cytosolic TEA, fit OB-CB (2a) 2 params): 73500 ± 4500 µM
block of Slo1 current (mouse Slo1 K+ channels [3]; 250 μM extracellular TEA, at 0 mV): about 50%
zo (mouse Slo1 K+ channels [3]; extracellular TEA, 300 μM Ca2+, pH 8.5, fit OB-CB (2') 4 params (zc fixed 0)): 0.23 ± 0.04 e
zc (voltage-dependence of closed state block) (mouse Slo1 K+ channels [3]; extracellular TEA, 300 μM Ca2+, pH 8.5, fit OB-CB (2a) 2 params): 0.23 ± 0.02 e
zo (voltage-dependence of open state block) (mouse Slo1 K+ channels [3]; extracellular TEA, pipette 300 μM Ca2+, pH 8.5, fit OB (1a) 2 params): 0.34 ± 0.02 e
Kd (mouse Slo1 K+ channels [3]; read-out: Kbc (affinity of blocker to closed state), extracellular TEA, 300 μM Ca2+, pH 8.5, fit OB-CB (2a) 2 params): 174 ± 8 µM
Kd (mouse Slo1 K+ channels [3]; read-out: Kbo (affinity of blocker to open state), extracellular TEA, pipette 300 μM Ca2+, pH 8.5, fit OB (1a) 2 params): 132 ± 6.9 µM
effect of extracellular TEA on Slo1-Y294V (Slo1-Y294V): lack of effect
zc ([6]; cytosolic TEA, 0 Ca2+, fit OB-CB (2') 4 params (zo fixed 0)): 0.06 ± 0.20 e
zc [6, 16]: 0.05 ± 0.02 e
zo (z) [6, 16]: 0.05 ± 0.02 e
Kd ([6]; read-out: Kbc, cytosolic TEA, 0 Ca2+, fit OB-CB (2') zo = zc = 0 e): 2360 ± 420 µM
Kd ([6]; read-out: Kbc, cytosolic TEA, 0 Ca2+, fit OB-CB (2a) 2 params): 2010 ± 290 µM
Kb ([6]; read-out: Kbo (Kb), cytosolic TEA, 0 Ca2+, fit OB-CB (2a) 2 params): 2010 ± 290 µM
Kd ([6]; read-out: Kbo, cytosolic TEA, 0 Ca2+, fit OB (1a) zo = 0 e): 330 ± 10 µM
Kd ([6]; read-out: Kbo, cytosolic TEA, 0 Ca2+, fit OB-CB (2') zo = zc = 0 e): 560 ± 60 µM
block of Slo3 (mouse Slo3 K+ channels [10]): resistant to block
SMILES: CC[N+](CC)(CC)CC [TEA, tetraethylammonium]
Kb (BK single channels [8]; [13]): 60000 µM
zδ (BK single channels [8]): 0.26 e
Kb (BK single channels [9]; [13]): 34700 µM
zδ (BK single channels [9]): 0.27 e
effects on sperm function (sperm): not produced
effect of extracellular TEA on MC13 ([4]; TEA up to 10 mM): only minor effects; also recorded: minimal effect
IC50 (Slo1/BK-type channels): 200 to 300 µM
